Source: PubChem (several laboratories)
Sampled rows, rich in hits. Any-hit rate of the full collection: about 3.2%.
NR2E3 ag-1 = activates human photoreceptor nuclear receptor NR2E3; Q9Y5X4; AID 2300; 320,000 tested, 0.12% active; GST-NR2E3/biotin-RetCOR TR-FRET, 1536-well; inhibition of corepressor binding, % at 4.78 µM;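 active = percent inhibition above the cutoff of mean plus 3 SD of all tested compounds, set per screening campaign, cut at about 20% in these data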
Target sequence (Q9Y5X4 whole entry, looked up): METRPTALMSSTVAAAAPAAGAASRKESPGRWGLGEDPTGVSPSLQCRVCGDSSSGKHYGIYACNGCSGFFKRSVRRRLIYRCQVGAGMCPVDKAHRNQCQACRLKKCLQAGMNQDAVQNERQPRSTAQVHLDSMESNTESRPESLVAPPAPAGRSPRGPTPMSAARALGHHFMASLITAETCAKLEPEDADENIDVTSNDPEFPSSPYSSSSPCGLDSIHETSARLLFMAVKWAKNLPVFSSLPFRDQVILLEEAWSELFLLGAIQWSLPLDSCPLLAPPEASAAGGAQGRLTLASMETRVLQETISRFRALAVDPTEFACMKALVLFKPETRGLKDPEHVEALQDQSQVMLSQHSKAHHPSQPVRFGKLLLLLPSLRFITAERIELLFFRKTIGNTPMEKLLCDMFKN
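System: GST-NR2E3 and biotin-RetCOR proteins; probe or stimulus: 7 nM biotin-RetCOR; doses: compound at 4.8 µM, single dose; schedule: Compound–protein incubation for 5 h at 4 °C; detection: time-resolved FRET; read-out: percent inhibition; controls: biotin wells as high control, 0.6% DMSO wells as low control; format: 1536-well plates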
DAX1 inh-1 = NR0B1 (DAX1) inhibition. P51843. HEK293 Gal4-DAX1 luciferase reporter, luminescence. inhibition, % at 6.75 µM. 340,000 tested, 0.99% active;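 active = inhibition above the mean over all tested compounds plus 3 SD, cut at about 4.2% in these data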;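 also: inhibition shows as a rise in luminescence from relieved DAX1 repression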
Target sequence (P51843 207-470 limits assumed): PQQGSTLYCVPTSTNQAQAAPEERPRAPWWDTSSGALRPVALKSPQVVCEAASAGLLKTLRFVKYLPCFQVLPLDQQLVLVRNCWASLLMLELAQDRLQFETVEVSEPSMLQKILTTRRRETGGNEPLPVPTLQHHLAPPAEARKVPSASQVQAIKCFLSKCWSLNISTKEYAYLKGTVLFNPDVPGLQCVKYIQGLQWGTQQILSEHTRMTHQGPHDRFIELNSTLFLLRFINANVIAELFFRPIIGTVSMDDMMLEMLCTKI
DAX1 inh-2 = DAX1 (NR0B1) inhibition, primary screen. 370,000 tested, 1.1% active. inhibition, % at 6.8 µM. HEK293T StAR-luciferase reporter, SF-1/DAX-1 repression relief;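 active = inhibition above the mean over all tested compounds plus 3 SD, cut at about 3.6% in these data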;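 also: higher inhibition means more luminescence from relief of DAX-1 repression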
NR2E3 ag-2 = human photoreceptor-specific nuclear receptor agonism; Q9Y5X4; inhibition of corepressor binding, % at 3.98 µM; 360,000 tested, 0.35% active; CHO-S Gal4-NCOR/VP16-NR2E3 two-hybrid, luciferase;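 active = inhibition above the mean of all tested compounds plus 3 SD, cut at about 70% in these data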;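 also: higher means lower luciferase signal from less NR2E3 corepressor binding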
SMARCA2 activ = activators of SMARCA2 function | MG213 cells, MMTV-luciferase reporter, dexamethasone, overnight | activation, % at 9.1 µM | 370,000 tested, 1% active; in the data active = activation above about 7.8%
JMJD2C inh = inhibitors of human GASC-1 (JMJD2C) demethylase | GST-JMJD2C(1-420) H3K9me3 demethylation, DELFIA europium | inhibition, % at 2.35 µM | 330,000 tested, 0.069% active | AID 2099 | Q9H3R0;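 active = more than half of a compound's replicate wells show inhibition beyond 50%, single wells judged on their own value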;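 also: signal counts dimethyl H3K9 product captured on neutravidin plate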
SMARCA2 act conf = confirmation of SMARCA2 (BRM) function activators. activation, % at 9.1 µM. shares compounds with SMARCA2 activ. MG213 cells, MMTV-luciferase with dexamethasone, luminescence, overnight; MG213 cells expressing E1A, Rb sequestered; DMSO wells 0%, reference activator 100%. 3,500 tested, 30% active;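 active = activation above its plate's cutoff, the mean activation of tested wells plus 3 SD, cut at about 7.9% in these data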
GAL4-VP16 Luc = counter-screen for SMARCA2 activators: GAL4-VP16 luciferase reporter activation. shares compounds with SMARCA2 activ. HEK293 GAL4-VP16 pG5luc reporter, luciferase luminescence; scaled: DMSO wells 0%, SAHA wells 100%. activation, % at 9.1 µM. 3,500 tested, 41% active. AID 686939;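 active = activation above the solvent-only control well mean plus 3 SD, averaged across control plates, cut at about 5.2% in these data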
A number is an active result; 0 = inactive; - = not tested or not shown.

SMILES | NR2E3 ag-1 | DAX1 inh-1 | DAX1 inh-2 | NR2E3 ag-2 | SMARCA2 activ | JMJD2C inh | SMARCA2 act conf | GAL4-VP16 Luc
COC(=O)C1CN(Cc2cn(Cc3ccc(Cl)cc3)nn2)CCS(=O)(=O)N1Cc1ccc(F)cc1 (stereo not drawn) | - | - | 0 | - | 0 | - | - | -
Clc1nc(NCCN2CCOCC2)nc(NCc2ccccc2)n1 | 0 | 0 | 0 | 0 | 0 | 0 | - | -
Cc1ccc(NC(=S)N2CCC(c3ccc(C)cc3)C2)cc1 (stereo not drawn) | 0 | 0 | 0 | 0 | 0 | 0 | - | -
CC(CCN1CCC(C(O)(c2ccccc2)c2ccccc2)CC1)Oc1cc(F)cc(C#N)c1 (stereo not drawn) | - | - | 0 | - | 0 | - | - | -
CC(=O)NCc1ccc(C(=O)CCl)s1 | 0 | 0 | 0 | 0 | 9.0 | 0 | 10 | 8.0
CCCC(=O)OC12CCCN(C1)/C(=C/c1ccc(OC)cc1)C2 (stereo not drawn) | - | - | 0 | - | 0 | - | - | -
COc1ccc(C(=O)NCC(=O)OCC(=O)NCCC2=CCCCC2)cc1 | 0 | 0 | 0 | 0 | 0 | 0 | - | -
Cc1cccc2nc3ccccc3cc12 | 0 | 0 | 0 | 0 | 0 | 0 | - | -
COCCCN1C(=O)[C@H](CC(=O)N2CCC(c3ccccc3)CC2)[C@]2(C(=O)OC)CCCCC=C12 | - | - | 0 | - | 0 | - | - | -
COC(=O)c1c(-c2cccnc2)csc1NC(=O)c1cc(C)on1 | 0 | 0 | 4.5 | 0 | 10 | 0 | 19 | 14
COC(=O)c1ccc(C(=O)OC)c(NC(=S)N2CCN(c3ccccc3)CC2)c1 | 0 | 0 | 0 | 0 | 0 | 0 | - | -
CCN=c1sc(C(=O)OC)cc(=O)n1CC | 0 | 0 | 0 | 0 | 11 | 0 | 8.6 | 0
C[C@H](O)[C@@H]1CN2CCc3c([nH]c4c(-c5ccc6c(c5)OCO6)cccc34)[C@@H]2C[C@@H]1N(C)C(=O)c1ccco1 | - | - | 0 | - | 0 | - | - | -
CC(C)(C)c1cc(NCCCn2ccnc2)n2ncc(-c3ccc(Cl)cc3)c2n1 | 0 | 0 | 0 | 0 | 0 | 0 | - | -
COc1cccc(C=Nc2ccc(N3CCOCC3)cc2)c1O | 0 | 0 | 0 | 0 | 0 | 0 | - | -
Cc1nc(-c2cc(C#N)c(Sc3ccc(Cl)cc3Cl)nc2C)cs1 | 0 | 0 | 0 | 0 | 10 | 0 | 0 | 0
Cc1ccccc1CN1CCCCC(NC(=O)c2c(F)cccc2F)C1=O (stereo not drawn) | - | - | 0 | - | 0 | - | - | -
NC(=O)c1ccccc1OCC(=O)Nc1ccc2c(c1)CCC2 | 0 | 0 | 0 | 0 | 0 | - | - | -
COCCNC(=O)/C(C#N)=C/c1ccc2c(c1)OCO2 | 0 | 0 | 0 | 0 | 9.1 | 0 | 0 | 0
Cc1cc(-c2nnc(SCC(=O)Nc3cccc4ccccc34)n2N)n[nH]1 | - | - | 0 | - | 0 | - | - | -
COc1cc(/C=C2/SC(=S)N(CC(=O)NC(C)(C)C)C2=O)cc(OC)c1OC | 0 | 0 | 0 | 0 | 8.0 | 0 | 0 | 0
CC(C)[C@@H](CO)N(Cc1cn(Cc2ccccc2)nn1)S(=O)(=O)c1ccccc1Br | - | - | 0 | - | 0 | - | - | -
CN(C)CCNC(=O)c1ccc(COc2ccc(Cl)cc2Cl)cc1 | 0 | 0 | 0 | 0 | 8.0 | 0 | 10 | 0
COc1ccc(C(Nc2cc(C)ccn2)c2ccc3ccc(C)nc3c2O)cc1 (stereo not drawn) | 0 | 0 | 0 | 0 | 10 | 0 | 0 | 0
CC(=O)C1=C(C)NC(SCC(=O)c2ccc(Cl)c(Cl)c2)=C(C#N)C1c1ccco1 (stereo not drawn) | 0 | 0 | 0 | 0 | 8.6 | 0 | 0 | 0
SMILES | NR2E3 ag-1 | DAX1 inh-1 | DAX1 inh-2 | NR2E3 ag-2 | SMARCA2 activ | JMJD2C inh | SMARCA2 act conf | GAL4-VP16 Luc
CCc1nnc2c3cnn(-c4ccccc4)c3ncn12 | 0 | 0 | 0 | 0 | 0 | 0 | - | -
Cc1ccc2nc(-c3ccc(Cl)cc3)c(Cc3cccc(F)c3)n2c1 | - | - | 0 | - | 0 | - | - | -
O=C(N/N=C/C(Br)=C\c1ccccc1)c1cccs1 | 0 | - | 0 | 0 | 18.2 | 0 | 0 | 11.0
Cc1ccc(NC(=O)CNCc2ccccc2OCC(=O)Nc2ccc(I)cc2)cc1 | - | - | 0 | - | 0 | - | - | -
CC(Oc1ccc(Br)cc1)C(=O)O/N=C(\N)c1ccncc1 (stereo not drawn) | 0 | 0 | 0 | 0 | 12 | 0 | 0 | 0
COc1cccc(C(=O)Nc2ccc3[nH]ncc3c2)c1 | 0 | 0 | 0 | 0 | 9.4 | 0 | 8.9 | 15
CC1CCCN(C(=O)Cc2cccc3ccccc23)C1 (stereo not drawn) | 0 | 0 | 0 | 0 | 0 | 0 | - | -
Cc1ccsc1C(=O)NNC(=O)C1CC=CCC1C(=O)O (stereo not drawn) | 0 | 0 | 4.2 | 0 | 8.6 | 0 | 0 | 0
C/C(N)=C(/C#N)C(=O)CSc1nnc(Nc2cccc(C)c2)s1 | 0 | 0 | 0 | 0 | 8.3 | 0 | 0 | 6.2
O=C(CSc1ccccc1C(=O)O)Nc1ccc2c(c1)OCO2 | 0 | 0 | 0 | 0 | 0 | 0 | - | -
CC(=O)Oc1cc(C)c(Cl)c2c(OC(C)=O)cc(C(C)=O)c(O)c12 | - | - | 0 | - | 0 | - | - | -
COc1ccc(C(=O)O/N=C(\N)c2ccncc2)cc1OC | 0 | 0 | 0 | 0 | 0 | 0 | - | -
O=C(Nc1ccc(N2CCOCC2)cc1)c1nc2ccccc2s1 | 0 | 0 | 4.3 | 0 | 12 | 0 | 8.5 | 12
CC(C)c1cccc(-c2csc(C(O)c3ccco3)n2)c1 (stereo not drawn) | - | - | 0 | 0 | 9.2 | - | 0 | 0
CC/C(=N/Nc1ccccc1)c1cnnc(-c2ccccc2)n1 | 0 | 0 | 0 | 0 | 0 | 0 | - | -
O=c1cnnc(SCCc2ccccc2)[nH]1 | 0 | 0 | 0 | 0 | 8.2 | 0 | 0 | 0
CC(C)CCNC(=O)C(=O)Nc1ccccc1 | 0 | 0 | 0 | 0 | 9.1 | 0 | 0 | 7.2
CS(=O)(=O)Nc1ccc(C(=O)Nc2ccc3ccccc3c2)cc1 | 0 | 0 | 0 | 0 | 8.4 | 0 | 16 | 7.2
CC(=O)Nc1ccc(NC(=O)CN(c2ccc([N+](=O)[O-])cc2)S(=O)(=O)c2ccccc2)cc1 | 0 | 0 | 0 | 0 | 0 | 0 | - | -
CC(C)N1CCCCC(NC(=O)c2cccc(C(F)(F)F)c2)C1=O (stereo not drawn) | - | - | 0 | - | 8.8 | - | 0 | 0
Cc1cc(C)cc(N(CC(=O)NCC2CCCO2)C(=O)CCC(=O)Nc2nccs2)c1 (stereo not drawn) | 0 | 0 | 0 | 0 | 0 | 0 | - | -
Cc1ccccc1CN1CCCCC(NC(=O)c2ccc3ccccc3c2)C1=O (stereo not drawn) | - | - | 0 | - | 0 | - | - | -
